The record followed here is ChEMBL document CHEMBL1125797, “Synthesis, characterization and myocardial uptake of cationic bis(arene)technetium(I) complexes” (J Med Chem, 1991).

Data set [1] is filed under the species Rattus norvegicus. The experiment in a line: The compound was tested for the plasma binding in rat. It counts as ADME, organism-based.
Data set [2] can be described thus: The compound was tested for the plasma binding in human. It counts as ADME, cell-free. The gist of the method: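 Fresh heparinized human plasma (1.0 mL, obtained daily) was spiked with 0.02 mL test solution and incubated about 15 min. Duplicate samples went through saline-equilibrated Sephadex G-25 desalting columns by centrifugation. Eluate and gel were γ-counted for 1 min or to 1% σ error. % bound = net cpm eluate / net cpm (eluate + gel) × 100.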

The subject of data set [3] is Rattus norvegicus. The experiment in a line: Biodistribution of compound in rat blood after 5 min of administration. It counts as ADME, organism-based. Particulars: in vivo. The gist of the method: (§1)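 Female Sprague-Dawley rats (150–200 g) received the 99mTc complex in normal saline (~12.5 μCi/mL) via a lateral tail vein at ~25 μCi/kg. They were killed by cervical dislocation 5 min after injection. Tissues were washed with saline, blotted, weighed and γ-counted, and the read-out was percent injected dose per g tissue.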

In data set [4] the test system is Rattus norvegicus. The experiment in a line: Biodistribution of compound in rat heart after 5 min of administration. It counts as ADME, organism-based. Particulars: in vivo. An outline of the steps:
as §1

In data set [5] the test system is Rattus norvegicus. As to the kind of experiment: Biodistribution of compound in rat kidney after 5 min of administration. It counts as ADME, organism-based. The following applies: in vivo. An outline of the steps:
as §1

Data set [6] concerns Rattus norvegicus. As to the kind of experiment: Biodistribution of compound in rat liver after 5 min of administration. It counts as ADME, organism-based. The following applies: in vivo. The gist of the method:
as §1

Data set [7] concerns Rattus norvegicus. As to the kind of experiment: Biodistribution of compound in rat lung after 5 min of administration. It counts as ADME, organism-based. The following applies: in vivo. The gist of the method: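 Rats received the 99mTc complex in normal saline (~12.5 μCi/mL) by lateral tail vein injection at ~25 μCi/kg and were killed by cervical dislocation at the stated time. Tissues were washed with saline, blotted, weighed and γ-counted to give percent injected dose/g. Time-course values are averages of male and female rats.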

The test system of data set [8] is Rattus norvegicus. As to the kind of experiment: Biodistribution of compound in rat muscle after 5 min of administration. The following applies: in vivo. It counts as ADME, organism-based, Muscle tissue. The gist of the method:
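Female Sprague-Dawley rats (150–200 g) received the complex in normal saline (~12.5 μCi/mL) through a lateral tail vein at ~25 μCi/kg. Rats were killed by cervical dislocation 5 min after injection. Tissues were washed with saline, blotted, weighed and γ-counted to give percent injected dose/g tissue.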

Regarding Bis(1,2,4-trimethylbenzene)technetium, the Plasma binding in the data set listed under Rattus norvegicus [1] is on record as 12%; in data set [2], 20%. The Dose/g is reported as 0.38% with Rattus norvegicus [3]; 1.4% with Rattus norvegicus [4]; 7% in the data set with Rattus norvegicus [5]; 0.8% in the data set on Rattus norvegicus [6]; 0.78% in the data set with Rattus norvegicus [7]; 0.32% in the data set on Rattus norvegicus [8].
